Assay outcomes: PubChem BioAssay, Johns Hopkins Ion Channel Center
Kir21 block: blocks the mouse Kir2.1 inward-rectifier potassium channel; HEK293-Kir2.1, FluxOR thallium flux fluorescence; stronger effect = lower value; P35561; 310,000 compounds, 0.85% hits; B-score at 10 µM; AID 1672;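 active = fluorescence ratio B-score at or below minus 3 SD of library scores, with starting-brightness B-score within 2 SD, cut at about -4.2 in these data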;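 also: channel flux triggered by added potassium and thallium sulfate stimulus; B-score of peak minus minimum fluorescence over baseline after thallium stimulus; more negative B-score means stronger Kir2.1 block with less thallium influx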
KCNK3 inh: human KCNK3 channel inhibition, primary screen; B-score at 10 µM; AID 602410; CHO-KCNK3 thallium flux, FluxOR fluorescence; stronger effect = lower value; 340,000 compounds, 0.84% hits;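 active = B-score under library mean minus 4 SD, starting fluorescence ratio at most library mean plus 5 SD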;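 also: more negative B-score means stronger inhibition of thallium flux through KCNK3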
KCNK9 block: human KCNK9 channel inhibition; Q9NPC2; HEK293 KCNK9, FluxOR thallium flux fluorescence; stronger effect = lower value; B-score at 10 µM; 310,000 compounds, 1.2% hits; AID 488922;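 active = ratio B-score over 3 SD below the library mean, with starting fluorescence within 5 SD of its mean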;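 also: negative B-score means less thallium flux so channel inhibition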
Target sequence (Q9NPC2 whole entry, looked up): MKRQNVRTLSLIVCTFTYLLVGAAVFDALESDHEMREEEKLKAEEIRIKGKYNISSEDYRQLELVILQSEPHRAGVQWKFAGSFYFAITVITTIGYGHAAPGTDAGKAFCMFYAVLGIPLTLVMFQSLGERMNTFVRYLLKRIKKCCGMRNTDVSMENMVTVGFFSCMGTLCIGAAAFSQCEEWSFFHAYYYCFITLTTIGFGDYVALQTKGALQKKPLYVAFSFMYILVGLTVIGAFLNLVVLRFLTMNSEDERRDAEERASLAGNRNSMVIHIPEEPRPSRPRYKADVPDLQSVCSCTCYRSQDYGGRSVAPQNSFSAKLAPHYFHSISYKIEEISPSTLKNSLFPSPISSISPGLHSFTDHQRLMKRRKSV
KCNQ1 pot: human KCNQ1 channel potentiation or activation; P51787; CHO-K1 KCNQ1, thallium flux FluxOR fluorescence; stronger effect = higher value; B-score at 10 µM; 310,000 compounds, 0.35% hits; AID 2648;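 active = fluorescence ratio B-score, a plate-corrected score, at least three library SD, with initial intensity B-score within 5 SD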
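Assay system: stable KCNQ1 CHO-K1 line; medium: assay buffer, equal DMSO in all wells; timing: 90 min dye loading and 20 min compound exposure, both at room temperature; technique: kinetic FluxOR thallium fluorescence, 10-s 1-Hz baseline, 110-s post-stimulus read; read-out basis: B score of baseline-normalized fluorescence ratio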
hERG protect: hERG (human) protection from proarrhythmic block | Q12809 | CHO-hERG, FluxOR thallium flux, dofetilide IC70 present | activation (rescue from dofetilide block), less the hit threshold, % at 10 µM | 310,000 compounds, 0.51% hits;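 active = activation above the mean of controls blocked by dofetilide plus 5 SD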;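 also: thallium influx through hERG after potassium depolarization seen as dye fluorescence rise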
KCNQ1 inh: human KCNQ1 channel inhibition; P51787; 310,000 compounds, 1.3% hits; CHO-K1 KCNQ1, FluxOR thallium flux fluorescence; stronger effect = higher value; B-score at 10 µM; AID 2642;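 active = compounds whose thallium flux B-score, printed positive for inhibition, exceeds three library SD while starting fluorescence stays within three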;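 also: channel opened by potassium depolarization with thallium stimulus after 20 min compound exposure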
KCNK9 inh conf: human KCNK9 inhibitor confirmation. inhibition, % at 10 µM. shares compounds with KCNK9 block. AID 492992. HEK293 KCNK9 cells, FluxOR thallium flux fluorescence. 4,900 compounds, 43% hits;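 active = thallium signal inhibited by more than 5 SD of the compound-free buffer control wells, on both duplicate plates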
Kir2-1 spec: selectivity of KCNK9 modulators against mouse Kir2.1. shares compounds with KCNK9 block. Kir2.1 cells, FluxOR thallium flux fluorescence. inhibition, % at 10 µM. 4,900 compounds, 4% hits;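 active = thallium signal drop more than 5 SD beyond the mean of the no-compound control wells, seen in both duplicate plates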;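 also: signal is fluorescence rise after thallium addition divided by baseline fluorescence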
KCNK9 uninduced: second counter-screen for KCNK9 modulators: effect in non-induced cells | shares compounds with KCNK9 block | non-induced KCNK9-HEK293, FluxOR thallium flux | inhibition, % at 10 µM | 4,900 compounds, 40% hits | AID 492997;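 active = thallium signal drop beyond 5 SD of the untreated control mean, on both duplicate plates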
Hits are given with their value. Shown are actives, neighbours in structure and some others; about 3.8% of the full set was active somewhere.

What do the screens show for `Cc1nc(N2CCN(c3ccc(Cl)cc3)CC2)[nH]c(=O)c1C`?
Kir21 block: inactive; KCNK3 inh: inactive; KCNK9 block: inactive; KCNQ1 pot: inactive; hERG protect: inactive; KCNQ1 inh: inactive

How did Cc1ccc(O)c(C(=O)c2cc(C#N)c(=O)n(Cc3ccccc3)c2)c1 do in these assays?
Kir21 block: inactive; KCNK3 inh: inactive; KCNK9 block: inactive; KCNQ1 pot: inactive; hERG protect: inactive; KCNQ1 inh: inactive

How did O=C(NCc1ccccc1)c1onc(CSc2ccc(Cl)cc2)c1C(=O)NCc1ccccc1 do in these assays?
Kir21 block: inactive; KCNK3 inh: inactive; KCNK9 block: inactive; KCNQ1 pot: inactive; hERG protect: inactive; KCNQ1 inh: inactive

How did O=C(CSCc1ccc(Cl)cc1)Nc1ccccc1O do in these assays?
Kir21 block: inactive; KCNK3 inh: inactive; KCNK9 block: inactive; KCNQ1 pot: inactive; hERG protect: inactive; KCNQ1 inh: inactive

How did O=C(NCCc1ccc(F)cc1)c1cc2ccccc2oc1=O do in these assays?
Kir21 block: inactive; KCNK3 inh: inactive; KCNK9 block: inactive; KCNQ1 pot: inactive; hERG protect: inactive; KCNQ1 inh: inactive

Results for COc1ccc(C2CC2/C(C)=N/OC(=O)c2ccc(F)cc2)cc1 (stereo not given) ?
Kir21 block: inactive; KCNK3 inh: inactive; KCNK9 block: inactive; KCNQ1 pot: inactive; hERG protect: inactive; KCNQ1 inh: inactive; KCNK9 inh conf: inactive; Kir2-1 spec: inactive; KCNK9 uninduced: inactive

What do the screens show for `Cc1ccc(NC(=O)C(Nc2cccc(C)c2)c2ccccc2)cc1` (stereo not given)?
Kir21 block: inactive; KCNK3 inh: inactive; KCNK9 block: inactive; KCNQ1 pot: inactive; hERG protect: inactive; KCNQ1 inh: inactive; KCNK9 inh conf: 33%; Kir2-1 spec: inactive; KCNK9 uninduced: 32%

What do the screens show for `O=C(c1ccc2ccccc2c1)C1CCCN(C(=O)c2cccnc2)C1` (stereo not given)?
Kir21 block: inactive; KCNK3 inh: inactive; KCNK9 block: inactive; KCNQ1 pot: inactive; hERG protect: inactive; KCNQ1 inh: inactive

What do the screens show for `CCOc1ccc(Br)cc1C1=NN(C(C)=O)C(c2ccc([N+](=O)[O-])s2)O1` (stereo not given)?
Kir21 block: inactive; KCNK3 inh: -10.2; KCNK9 block: -10.3; KCNQ1 pot: inactive; hERG protect: inactive; KCNQ1 inh: inactive; KCNK9 inh conf: 63.0%; Kir2-1 spec: inactive; KCNK9 uninduced: 39.5%

How did CCCCCCCCN1[C@@H](CC(=O)OC)c2cc(C(F)(F)F)ccc2S1(=O)=O do in these assays?
Kir21 block: inactive; KCNK3 inh: inactive; KCNK9 block: inactive; KCNQ1 pot: inactive; hERG protect: inactive; KCNQ1 inh: inactive; KCNK9 inh conf: inactive; Kir2-1 spec: inactive; KCNK9 uninduced: inactive

Results for C/C(=N\NC(=O)c1cc(-c2ccncc2)nc2ccccc12)c1ccc(N2CCOCC2)cc1 ?
Kir21 block: inactive; KCNK3 inh: inactive; KCNK9 block: inactive; KCNQ1 pot: inactive; hERG protect: inactive; KCNQ1 inh: inactive

What do the screens show for `CC(=O)Oc1cccc(NC(=O)c2cccc(C(=O)Nc3cccc(OC(C)=O)c3)c2)c1`?
Kir21 block: inactive; KCNK3 inh: inactive; KCNK9 block: inactive; KCNQ1 pot: inactive; hERG protect: inactive; KCNQ1 inh: inactive

How did Cc1nnn(C23C[C@@H]4C[C@@H](CC(C(=O)N5CCN(c6ccccc6)CC5)(C4)C2)C3)n1 do in these assays?
Kir21 block: inactive; KCNK3 inh: inactive; KCNK9 block: inactive; KCNQ1 pot: inactive; hERG protect: inactive; KCNQ1 inh: inactive

How did CN(Cc1ccccc1)C(NC(=O)c1ccco1)C(Cl)(Cl)Cl (stereo not given) do in these assays?
Kir21 block: inactive; KCNK3 inh: inactive; KCNK9 block: inactive; KCNQ1 pot: inactive; hERG protect: inactive; KCNQ1 inh: inactive
